Results pooled from the literature.
Compare with care: the assays were run in different laboratories.
Target: Death-associated protein kinase 2 (DAPK2, Homo sapiens, UniProt Q9UIK4)

| SMILES | test | conditions | measurement | result |
| --- | --- | --- | --- | --- |
| N#CC1(c2ccccn2)CCN(Cc2cc(C(=O)O)c(=O)n3ccccc23)CC1 | cell-free assay, competition with immobilised ligand | 1 µM | remaining binding | 99% |
| O=c1[nH]c2ccccc2n1C1CCN(Cc2ccc(-c3[nH]c4cc5ncnc5cc4nc3-c3ccccc3)cc2)CC1 | cell-free assay | 0.5 µM | remaining signal | 99% |
| Cn1cncc1[C@@](O)(COc1ccc(C#N)cc1-c1ccc(OC(F)(F)F)cc1)c1ccc(C#N)cc1 | cell-free assay, competition with immobilised ligand | 1 µM | remaining binding | 97% |
| CC(C)(C)c1cc(C=C(C#N)C#N)cc(Br)c1O | enzyme activity, inhibitor | 0.5 µM | remaining activity | 108% |
| COc1ncccc1-c1cnn2ccc(N3CCN(C(=O)OC(C)C)CC3)nc12 | binding, competition with immobilised ligand | 1 µM | remaining binding | 86% |
| COc1cc(Nc2ncc(F)c(Nc3ccc4c(n3)NC(=O)C(C)(C)O4)n2)cc(OC)c1OC | binding, competition with immobilised ligand | 10 µM | inhibition | 95% |
| Cc1nn(C)cc1-c1nc2c(N3CCN(Cc4ccc(Cl)cc4)CC3)c(Cl)cnc2[nH]1 | binding, competition with immobilised ligand | 1 µM | remaining binding | 80% |
| Nc1ncc(-c2nc(N3CCOCC3)nc(N3CCOCC3)n2)c(C(F)F)n1 | binding, competition with immobilised ligand | 10 µM | remaining binding | 76% |
